Results published in ChEMBL document CHEMBL1140372, “Synthesis, structure-activity relationships, and biological properties of 1-heteroaryl-4-[omega-(1H-indol-3-yl)alkyl]piperazines, novel potential antipsychotics combining potent dopamine D2 receptor antagonism with potent serotonin reuptake inhibition” (J Med Chem, 2005).

Legend:
[1] = biological target: Sodium-dependent serotonin transporter (Rattus norvegicus, UniProt P31652); test: In vitro inhibitory constant against [3H]paroxetine binding to rat frontal cortex membrane serotonin reuptake site; format: tissue-based
How it was run: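 Rat frontal cortex membranes; serotonin reuptake sites labelled with [3H]paroxetine in competition binding. Ki (nM) calculated from at least three independent experiments.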

D(2) dopamine receptor [2] = biological target: T1, D(2) dopamine receptor (Homo sapiens, UniProt P14416); test: In vitro inhibitory constant against [3H]spiperone binding to human dopamine D2 receptor expressed in CHO cells; format: cell-based
[3] = biological target: Sodium-dependent serotonin transporter (Mus musculus) (UniProt Q60857); test: Effective dose against potentiation of 5-HTP induced serotonin syndrome in mice upon oral administration (Serotonin reuptake inhibitory activity); format: functional, organism-based
D(2) dopamine receptor [4] = biological target: T1, D(2) dopamine receptor; test: In vitro inhibitory constant against [3H]spiperone binding to human dopamine D2 receptor expressed in CHO cells; NA= not active; format: cell-based
How it was run: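 Membrane preparation from CHO cells transfected with human D2L receptor; competition binding against [3H]spiperone.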

Sodium-dependent serotonin transporter (Mus musculus), sequence (Q60857 whole entry): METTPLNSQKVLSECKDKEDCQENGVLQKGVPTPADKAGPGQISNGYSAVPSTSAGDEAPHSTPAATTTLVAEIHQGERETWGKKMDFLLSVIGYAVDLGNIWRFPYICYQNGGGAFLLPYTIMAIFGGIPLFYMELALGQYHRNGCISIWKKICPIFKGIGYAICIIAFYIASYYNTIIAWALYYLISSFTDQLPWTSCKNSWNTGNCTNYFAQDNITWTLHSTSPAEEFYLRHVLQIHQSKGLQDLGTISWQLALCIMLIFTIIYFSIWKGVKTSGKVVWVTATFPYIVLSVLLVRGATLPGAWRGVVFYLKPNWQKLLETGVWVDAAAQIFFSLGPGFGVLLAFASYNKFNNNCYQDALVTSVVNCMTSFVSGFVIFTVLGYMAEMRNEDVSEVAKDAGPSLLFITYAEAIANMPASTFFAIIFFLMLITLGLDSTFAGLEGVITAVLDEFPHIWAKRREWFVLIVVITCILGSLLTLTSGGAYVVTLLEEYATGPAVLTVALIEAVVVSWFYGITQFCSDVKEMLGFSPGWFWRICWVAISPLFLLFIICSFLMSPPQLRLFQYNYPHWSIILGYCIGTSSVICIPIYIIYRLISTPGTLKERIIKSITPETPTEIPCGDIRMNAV
Sodium-dependent serotonin transporter, sequence (P31652 whole entry): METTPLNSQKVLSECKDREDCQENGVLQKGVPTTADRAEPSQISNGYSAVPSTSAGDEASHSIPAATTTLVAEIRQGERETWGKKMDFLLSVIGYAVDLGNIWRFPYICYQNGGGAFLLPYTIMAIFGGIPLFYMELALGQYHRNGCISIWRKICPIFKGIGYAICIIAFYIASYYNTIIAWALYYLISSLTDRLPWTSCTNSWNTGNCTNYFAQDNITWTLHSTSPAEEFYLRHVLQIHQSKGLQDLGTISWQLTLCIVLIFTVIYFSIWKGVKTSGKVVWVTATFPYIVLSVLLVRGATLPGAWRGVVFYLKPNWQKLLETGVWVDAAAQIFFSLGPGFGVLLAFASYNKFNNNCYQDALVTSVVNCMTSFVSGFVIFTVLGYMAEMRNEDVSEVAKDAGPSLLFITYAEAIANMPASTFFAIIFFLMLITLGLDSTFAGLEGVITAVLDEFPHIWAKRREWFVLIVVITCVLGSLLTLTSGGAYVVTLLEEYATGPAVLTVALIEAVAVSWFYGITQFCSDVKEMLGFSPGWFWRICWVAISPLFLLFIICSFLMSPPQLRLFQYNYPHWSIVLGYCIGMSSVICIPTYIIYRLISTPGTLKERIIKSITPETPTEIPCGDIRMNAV
T1 sequence (P14416 whole entry): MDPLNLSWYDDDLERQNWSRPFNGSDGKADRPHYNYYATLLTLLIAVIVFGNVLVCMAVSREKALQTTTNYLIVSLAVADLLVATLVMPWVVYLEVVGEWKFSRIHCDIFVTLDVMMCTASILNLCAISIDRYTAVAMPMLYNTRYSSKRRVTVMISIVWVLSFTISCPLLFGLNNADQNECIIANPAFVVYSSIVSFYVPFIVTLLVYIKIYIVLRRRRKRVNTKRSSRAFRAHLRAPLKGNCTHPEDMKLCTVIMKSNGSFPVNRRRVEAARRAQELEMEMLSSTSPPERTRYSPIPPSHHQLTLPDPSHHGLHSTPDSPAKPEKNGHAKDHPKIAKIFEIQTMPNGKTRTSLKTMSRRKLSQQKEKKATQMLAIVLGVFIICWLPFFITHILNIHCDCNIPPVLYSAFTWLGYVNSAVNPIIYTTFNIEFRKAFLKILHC

Row | Structure (SMILES) | Ki [1] [nM] | Ki (D(2) dopamine receptor [2]) [nM] | ED50 [3] [mg/kg] | Ki (D(2) dopamine receptor [4])
1 | Clc1cccc2c(CCCN3CCN(c4cccc5c4OCCO5)CC3)c[nH]c12 |  | 15.5 |  | 
2 | c1cc2c(c(N3CCN(CCCc4c[nH]c5ccccc45)CC3)c1)CCCO2 |  | 20.3 | 100 | 
3 | CN1CCCc2c1cccc2N1CCN(CCCc2c[nH]c3ccccc23)CC1 | 7.4 | 90 |  | 
4 | Clc1ccc2[nH]cc(CCCN3CCN(c4cccc5c4OCCO5)CC3)c2c1 | 0.5 | 31.6 |  | 
5 | CC1CNc2cccc(N3CCN(CCCc4c[nH]c5ccccc45)CC3)c2C1 (stereo unspecified) | 2.7 | 15 | > 100 | 
6 | COc1ccc2[nH]cc(CCCN3CCN(c4cccc5c4OCCO5)CC3)c2c1 |  | 15 |  | 
7 | c1cc2c(c(N3CCN(CCCc4c[nH]c5ccccc45)CC3)c1)OCCO2 |  | 21 | 22 | 
8 | CC1Oc2c(N3CCN(CCCc4c[nH]c5ccccc45)CC3)cccc2N(C)C1=O (stereo unspecified) | 1.4 | 35.7 | 5.6 | 
9 | c1cc2c(c(N3CCN(CCc4c[nH]c5ccccc45)CC3)c1)OCCO2 | 12 | 45 |  | 
10 | c1cc2c(c(N3CCN(CCCc4c[nH]c5ccccc45)CC3)c1)OCCN2 | 1.5 | 17.9 | 100 | 
11 | Cc1ccc2[nH]cc(CCCN3CCN(c4cccc5c4OCCO5)CC3)c2c1 | 0.4 |  |  | 
12 | c1ccc2c(CCC3CCNCC3)c[nH]c2c1 [INDALPINE] |  |  |  | Not Active
13 | O=C1CCc2c(cccc2N2CCN(CCCc3c[nH]c4ccccc34)CC2)N1 | 1.5 | 11.4 | 9 | 
14 | Fc1ccc2c(CCCN3CCN(c4cccc5c4OCCO5)CC3)c[nH]c2c1 |  |  | 30 | 
15 | Fc1ccc2[nH]cc(CCCN3CCN(c4cccc5c4OCCO5)CC3)c2c1 |  | 19 | 2 | 
16 | Clc1cccc2[nH]cc(CCCN3CCN(c4cccc5c4OCCO5)CC3)c12 |  | 24 |  | 
17 | Cc1cccc2c(CCCN3CCN(c4cccc5c4OCCO5)CC3)c[nH]c12 |  | 15.9 |  | 

Now from value to compound:

Row | Ki [1] [nM] | Ki (D(2) dopamine receptor [2]) [nM] | ED50 [3] [mg/kg] | Ki (D(2) dopamine receptor [4]) | Structure (SMILES)
18 | 1.1 | 11.3 | 15 |  | c1cc2c(c(N3CCN(CCCc4c[nH]c5ccccc45)CC3)c1)CCCN2
19 |  | 8.1 | 32 |  | Fc1cccc2[nH]cc(CCCN3CCN(c4cccc5c4OCCO5)CC3)c12
20 | 0.6 | 4.3 | 30 |  | O=C1COc2c(cccc2N2CCN(CCCc3c[nH]c4ccccc34)CC2)N1
21 | 1 | 1 | > 10 |  | C[C@@H]1Oc2c(cccc2N2CCN(CCCc3c[nH]c4ccccc34)CC2)NC1=O
22 |  | 10.6 | 28.4 |  | Fc1cccc2c(CCCN3CCN(c4cccc5c4OCCO5)CC3)c[nH]c12
23 | 0.7 | 4.7 | 0.7 |  | C[C@@H]1Oc2c(cccc2N2CCN(CCCc3c[nH]c4ccc(F)cc34)CC2)NC1=O
24 | 2.4 | 5.3 | 30 |  | C[C@H]1Oc2c(cccc2N2CCN(CCCc3c[nH]c4c(F)cccc34)CC2)NC1=O
25 | 60 | 5.1 | > 30 |  | c1cc2c(c(N3CCN(CCCCc4c[nH]c5ccccc45)CC3)c1)OCCO2
26 |  | 2.1 | 86 |  | Clc1ccc2c(CCCN3CCN(c4cccc5c4OCCO5)CC3)c[nH]c2c1
27 | 0.5 | 8.7 | 3 |  | C[C@H]1Oc2c(cccc2N2CCN(CCCc3c[nH]c4ccccc34)CC2)NC1=O
28 | 0.4 | 4.5 | 3 |  | CC1Oc2c(cccc2N2CCN(CCCc3c[nH]c4ccccc34)CC2)NC1=O (stereo unspecified)
29 | 0.2 | 6.9 | 0.15 |  | C[C@H]1Oc2c(cccc2N2CCN(CCCc3c[nH]c4ccc(F)cc34)CC2)NC1=O
30 | 2.8 | 7.4 | 7.3 |  | CC1(C)Oc2c(cccc2N2CCN(CCCc3c[nH]c4ccccc34)CC2)NC1=O
31 | 3 | 1 | 10 |  | C[C@@H]1Oc2c(cccc2N2CCN(CCCc3c[nH]c4c(F)cccc34)CC2)NC1=O
32 |  | 9.1 |  |  | c1cc2c(c(N3CCN(CCCCCc4c[nH]c5ccccc45)CC3)c1)OCCO2
